Assay results as given in ChEMBL document CHEMBL4765263, “Design, synthesis, biological evaluation of 6-(2-amino-1H-benzo[d]imidazole-6-yl)quinazolin-4(3H)-one derivatives as novel anticancer agents with Aurora kinase inhibition” (Eur J Med Chem, 2020).

Tests used:
MDA-MB-231 = assay: Cytotoxicity against human MDA-MB-231 cells assessed as reduction in cell viability incubated for 72 hrs by MTT assay; format: functional, cell-based; conditions: MDA-MB-231, 72 h
Procedure, shortened: (§1)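 MTT viability assay. Cells kept in DMEM with 10% FBS at 37 °C and 5% CO2. Seeded at 5×10^3 cells per well and exposed to a range of compound concentrations from 20 mM DMSO stocks. IC50 is the mean of triplicate measurements.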

PC-3 = assay: Cytotoxicity against human PC-3 cells assessed as reduction in cell viability incubated for 72 hrs by MTT assay; format: functional, cell-based; conditions: PC-3, 72 h; procedure, shortened: as §1
SH-SY5Y = assay: Cytotoxicity against human SH-SY5Y cells assessed as reduction in cell viability incubated for 72 hrs by MTT assay; format: functional, cell-based; procedure, shortened: as §1
[1] = Solubility of compound in water; format: physicochemical; conditions: buffer

CCS(=O)(=O)Nc1nc2ccc(-c3ccc4ncn(CCN5CCOCC5)c(=O)c4c3)cc2[nH]1
IC50 (MDA-MB-231): > 20 µM
IC50 (PC-3): > 20 µM
IC50 (SH-SY5Y): > 20 µM

CCC(=O)Nc1nc2ccc(-c3ccc4ncn(C)c(=O)c4c3)cc2[nH]1
IC50 (MDA-MB-231): 13.5 µM
IC50 (PC-3): > 20 µM
IC50 (SH-SY5Y): 18.1 µM

CCC(=O)Nc1nc2ccc(-c3ccc4ncn(CCCN5CCOCC5)c(=O)c4c3)cc2[nH]1
IC50 (MDA-MB-231): 1.22 µM
IC50 (PC-3): 3.21 µM
IC50 (SH-SY5Y): 1.68 µM

Cc1cc(Nc2cc(N3CCN(C)CC3)nc(/C=C/c3ccccc3)n2)n[nH]1 [ENMD-2076]
IC50 (MDA-MB-231): 0.48 µM
IC50 (PC-3): 0.67 µM

CCC(=O)Nc1nc2ccc(-c3ccc4nc(CN5CCN(C(=O)CC)CC5)n(C)c(=O)c4c3)cc2[nH]1
IC50 (MDA-MB-231): > 20 µM
IC50 (PC-3): > 20 µM
IC50 (SH-SY5Y): 5.49 µM

O=C(Nc1nc2ccc(-c3ccc4ncn(CCN5CCOCC5)c(=O)c4c3)cc2[nH]1)N1CCOCC1
IC50 (MDA-MB-231): > 20 µM
IC50 (PC-3): > 20 µM
IC50 (SH-SY5Y): > 20 µM

CCS(=O)(=O)Nc1nc2ccc(-c3ccc4ncn(CC(=O)N5CCOCC5)c(=O)c4c3)cc2[nH]1
IC50 (MDA-MB-231): > 20 µM
IC50 (PC-3): > 20 µM
IC50 (SH-SY5Y): > 20 µM

O=C(Nc1nc2ccc(-c3ccc4ncn(CCN5CCOCC5)c(=O)c4c3)cc2[nH]1)C1CC1
IC50 (MDA-MB-231): 1.61 µM
IC50 (PC-3): 11.2 µM
IC50 (SH-SY5Y): 7.33 µM

CCCCC(=O)Nc1nc2ccc(-c3ccc4ncn(CCN5CCOCC5)c(=O)c4c3)cc2[nH]1
IC50 (MDA-MB-231): 3.85 µM
IC50 (PC-3): 6.54 µM
IC50 (SH-SY5Y): 4.19 µM

CCN(CC)C(=O)Nc1nc2ccc(-c3ccc4ncn(CCN5CCOCC5)c(=O)c4c3)cc2[nH]1
IC50 (MDA-MB-231): 1.76 µM
IC50 (PC-3): 8.13 µM
IC50 (SH-SY5Y): 2.52 µM
solubility [1]: Soluble

CCC(=O)Nc1nc2ccc(-c3ccc4ncn(CC(=O)N5CCOCC5)c(=O)c4c3)cc2[nH]1
IC50 (MDA-MB-231): > 20 µM
IC50 (PC-3): > 20 µM
IC50 (SH-SY5Y): > 20 µM
